From ChEMBL document CHEMBL4184291, “Discovery of N-arylpyrroles as agonists of GPR120 for the treatment of type II diabetes” (Bioorg Med Chem Lett, 2018)

Tests used:
Mus musculus [1] = assay: Antiobesity activity in diet-induced obesity C57Bl6/J mouse model assessed as change in plasma insulin level at 10 mg/kg qd for 15 days measured on day 15 post 6 hrs fasting; type: functional
Mus musculus [2] = assay: Antiobesity activity in diet-induced obesity C57Bl6/J mouse model assessed as change in plasma insulin level at 10 mg/kg bid for 15 days measured on day 15 post 6 hrs fasting; type: functional
[3] = Half life in mouse liver microsomes; type: ADME, microsome
Mus musculus [4] = assay: Antidiabetic activity in diet-induced obese C57Bl/6 mouse model assessed as change in plasma glucose AUC at 3 mg/kg, po administered 30 mins prior to glucose challenge measured up to 90 mins post dose by OGTT; type: functional
Procedure, shortened: (§1)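 Diet-induced obese mice dosed orally at 0.1–3.0 mg/kg 30 min before an oral glucose load (time 0). Glucose followed from 30 min pre-glucose to 90 min post-glucose. Saxagliptin 1 mg/kg was the positive control.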

Mus musculus [5] = assay: Antiobesity activity in diet-induced obesity C57Bl6/J mouse model assessed as change in plasma glucose level at 10 mg/kg bid for 15 days measured on day 15 post 6 hrs fasting; type: functional
Cavia porcellus [6] = assay: Cardiotoxicity in guinea pig assessed as effect on body temperature at 22.4 mg/kg; type: toxicity, organism-based; conditions: in vivo
Mus musculus [7] = assay: Antiobesity activity in diet-induced obesity C57Bl6/J mouse model assessed as basal insulin level in plasma at 10 mg/kg bid for 15 days measured on day 15 post 6 hrs fasting (reference value: 16959 +/- 4943 pg/ml); type: functional
[8] = Half life in dog at 1 mg/kg, iv by LC-MS/MS analysis; type: ADME, organism-based, Canis lupus familiaris; conditions: in vivo
Cavia porcellus [9] = assay: Cardiotoxicity in guinea pig assessed as effect on ECG morphology at 22.4 mg/kg; type: toxicity, organism-based; conditions: in vivo
[10] = Half life in mouse at 14.6 mg/kg, po by LC-MS/MS analysis; type: ADME, organism-based; conditions: in vivo
Mus musculus [11] = assay: Antiobesity activity in diet-induced obesity C57Bl6/J mouse model assessed as final glucose level in plasma at 10 mg/kg qd for 15 days measured on day 15 post 6 hrs fasting (reference value: 184 +/- 30 mg/dL); type: functional
Mus musculus [12] = assay: Glucose lowering effect in GPR120 knock out mouse assessed as plasma glucose AUC at 10 mg/kg administered 30 mins prior to glucose challenge measured up to 90 mins post dose by ipGTT (reference value: 7319 mg/dL.min); type: functional, organism-based; design: time < 1.5 hr, dose 10 mg/kg
Procedure, shortened: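 Intraperitoneal glucose tolerance test in GPR120 knockout mice at 10 mg/kg. Wild-type mice were run in parallel, and glucose lowering was compared with vehicle-treated animals.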

Cavia porcellus [13] = assay: Cardiotoxicity in guinea pig assessed as effect on PQ interval at 22.4 mg/kg; type: toxicity, organism-based; conditions: in vivo
Mus musculus [14] = assay: Antidiabetic activity in diet-induced obese C57Bl/6 mouse model assessed as plasma glucose AUC at 10 mg/kg administered 30 mins prior to glucose challenge measured up to 90 mins post dose by ipGTT (reference value: 10113 mg/dL.min); type: functional, organism-based; design: time < 1.5 hr, dose 10 mg/kg
Procedure, shortened: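 Intraperitoneal glucose tolerance test with 10 mg/kg dosing, run in GPR120 knockout mice and in wild-type mice.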

Mus musculus [15] = assay: Antiobesity activity in diet-induced obesity C57Bl6/J mouse model assessed as final glucose level in plasma at 30 mg/kg qd for 15 days measured on day 15 post 6 hrs fasting (reference value: 184 +/- 30 mg/dL); type: functional
[16] = Half life in mouse at 1.15 mg/kg, iv by LC-MS/MS analysis; type: ADME, organism-based; conditions: in vivo
Mus musculus [17] = assay: Antiobesity activity in diet-induced obesity C57Bl6/J mouse model assessed as reduction in body weight at 30 mg/kg qd for 15 days measured on day 15 post 6 hrs fasting relative to control; type: functional; design: scale not given: the % may be the effect or the level left
Mus musculus [18] = assay: Antiobesity activity in diet-induced obesity C57Bl6/J mouse model assessed as basal glucose level in plasma at 10 mg/kg bid for 15 days measured on day 15 post 6 hrs fasting (reference value: 187 +/- 24 mg/dL); type: functional
[19] = Half life in rat at 2 mg/kg, iv by LC-MS/MS analysis; type: ADME, organism-based; conditions: in vivo
[20] = AUClast in dog at 5 mg/kg, po by LC-MS/MS analysis; type: ADME, organism-based, Canis lupus familiaris; design: dose 5 mg/kg, route oral, time 0 - last; conditions: in vivo
Homo sapiens = species on record: Homo sapiens; assay: Selectivity ratio of EC50 for human GPR40 to EC50 for recombinant human GPR120 expressed in HEK293 cells; type: cell-based
[21] = biological target: Free fatty acid receptor 1 (Mus musculus, UniProt Q76JU9); assay: Agonist activity at mouse GPR40; type: functional
Sequence of Free fatty acid receptor 1 (Q76JU9 whole entry): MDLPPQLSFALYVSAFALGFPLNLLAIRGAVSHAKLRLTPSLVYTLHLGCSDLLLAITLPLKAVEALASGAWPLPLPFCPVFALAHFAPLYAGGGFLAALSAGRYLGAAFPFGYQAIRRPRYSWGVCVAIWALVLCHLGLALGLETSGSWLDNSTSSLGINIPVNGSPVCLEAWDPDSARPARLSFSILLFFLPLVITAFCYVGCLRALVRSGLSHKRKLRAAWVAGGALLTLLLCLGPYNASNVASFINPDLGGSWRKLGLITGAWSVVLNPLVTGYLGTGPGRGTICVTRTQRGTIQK

Cytochrome P450 1A2 = biological target: T1, Cytochrome P450 1A2 (Homo sapiens, UniProt P05177); assay: Inhibition of CYP1A2 (unknown origin); type: ADME
T1 sequence (P05177 whole entry): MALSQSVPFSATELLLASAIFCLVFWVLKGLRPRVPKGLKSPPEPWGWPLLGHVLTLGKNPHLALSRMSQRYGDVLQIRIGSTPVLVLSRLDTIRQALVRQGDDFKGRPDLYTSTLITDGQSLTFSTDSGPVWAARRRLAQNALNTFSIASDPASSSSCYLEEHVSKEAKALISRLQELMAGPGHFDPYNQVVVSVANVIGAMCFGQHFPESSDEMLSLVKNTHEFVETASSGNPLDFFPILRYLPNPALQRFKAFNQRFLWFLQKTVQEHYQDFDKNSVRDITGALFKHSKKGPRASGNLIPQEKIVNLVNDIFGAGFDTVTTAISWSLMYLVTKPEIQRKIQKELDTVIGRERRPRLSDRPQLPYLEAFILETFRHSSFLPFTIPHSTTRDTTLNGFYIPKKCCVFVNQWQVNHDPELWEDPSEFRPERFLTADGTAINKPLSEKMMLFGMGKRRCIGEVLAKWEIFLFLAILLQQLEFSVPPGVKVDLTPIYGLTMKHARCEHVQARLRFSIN

Mus musculus [22] = assay: Antiobesity activity in diet-induced obesity C57Bl6/J mouse model assessed as basal insulin level in plasma at 10 mg/kg qd for 15 days measured on day 15 post 6 hrs fasting (reference value: 16959 +/- 4943 pg/ml); type: functional
Mus musculus [23] = assay: Antiobesity activity in diet-induced obesity C57Bl6/J mouse model assessed as basal glucose level in plasma at 10 mg/kg qd for 15 days measured on day 15 post 6 hrs fasting (reference value: 187 +/- 24 mg/dL); type: functional
Mus musculus [24] = assay: Antidiabetic activity in diet-induced obese C57Bl/6 mouse model assessed as change in plasma glucose AUC at 0.3 mg/kg, po administered 30 mins prior to glucose challenge measured up to 90 mins post dose by OGTT; type: functional; procedure, shortened: as §1
Cytochrome P450 2C9 = Cytochrome P450 2C9 (Homo sapiens, UniProt P11712); assay: Inhibition of CYP2C9 (unknown origin); type: ADME
Sequence of Cytochrome P450 2C9 (P11712 whole entry): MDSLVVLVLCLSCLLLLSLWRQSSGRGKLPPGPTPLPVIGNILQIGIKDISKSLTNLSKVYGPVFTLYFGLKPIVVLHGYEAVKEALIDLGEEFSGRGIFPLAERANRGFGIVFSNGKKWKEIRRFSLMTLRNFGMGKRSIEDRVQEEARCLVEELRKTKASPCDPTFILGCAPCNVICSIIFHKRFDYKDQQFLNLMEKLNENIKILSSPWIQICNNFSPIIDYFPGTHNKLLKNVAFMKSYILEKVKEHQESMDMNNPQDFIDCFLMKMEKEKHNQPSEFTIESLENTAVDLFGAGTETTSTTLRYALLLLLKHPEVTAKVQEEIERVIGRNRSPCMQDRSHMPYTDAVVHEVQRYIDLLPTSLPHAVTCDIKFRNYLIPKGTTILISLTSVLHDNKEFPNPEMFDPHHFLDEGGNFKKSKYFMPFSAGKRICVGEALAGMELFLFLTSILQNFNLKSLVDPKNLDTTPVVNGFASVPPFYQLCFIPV

[25] = Half life in dog at 5 mg/kg, po by LC-MS/MS analysis; type: ADME, organism-based, Canis lupus familiaris; conditions: in vivo
Mus musculus [26] = assay: Antiobesity activity in diet-induced obesity C57Bl6/J mouse model assessed as change in plasma insulin level at 30 mg/kg qd for 15 days measured on day 15 post 6 hrs fasting; type: functional
Mus musculus [27] = assay: Antiobesity activity in diet-induced obesity C57Bl6/J mouse model assessed as basal glucose level in plasma at 30 mg/kg qd for 15 days measured on day 15 post 6 hrs fasting (reference value: 187 +/- 24 mg/dL); type: functional
[28] = Half life in rat at 10 mg/kg, po by LC-MS/MS analysis; type: ADME, organism-based; conditions: in vivo

For `O=C(O)CCc1cc(F)c(OCc2c(C(F)(F)F)ccn2-c2ccc(Cl)cc2)c(F)c1`, the Activity (Mus musculus [1]) was 457 pg/mL, the Activity (Mus musculus [2]) was -1080 pg/mL and the half-life [3] was 2.58 h. For the same compound, the Activity (Mus musculus [4]) was -83%, the Activity (Mus musculus [5]) was -16.4 mg/dL and the Activity (Cavia porcellus [6]) was “Non-Toxic”. For the same compound, the Activity (Mus musculus [7]) was 16966 pg/mL, the half-life [8] was 4.72 h and the Activity (Cavia porcellus [9]) was “Non-Toxic”. It also gave a half-life [10] of 3.45 h, an Activity (Mus musculus [11]) of 163 mg/dL and an AUC (Mus musculus [12]) of 7430 mg/dL·min. The Activity (Cavia porcellus [13]) was “Non-Toxic”, the AUC (Mus musculus [14]) was 4920 mg/dL·min and the Activity (Mus musculus [15]) was 151 mg/dL. It also gave a half-life [16] of 4.14 h, an Activity (Mus musculus [17]) of 4.6% and an Activity (Mus musculus [18]) of 203 mg/dL. The half-life [19] was 1.64 h, the AUC(0-t) [20] was 47900 ng·h/mL and the Ratio EC50 (Homo sapiens) was 42. For the same compound, the EC50 [21] was 3.52 µM, the INH (Cytochrome P450 1A2) was > 10 µM and the Activity (Mus musculus [22]) was 17395 pg/mL. For the same compound, the Activity (Mus musculus [23]) was 202 mg/dL, the Activity (Mus musculus [24]) was -9% and the INH (Cytochrome P450 2C9) was 7 µM. The half-life [25] was 4.37 h, the Activity (Mus musculus [26]) was -3450 pg/mL and the Activity (Mus musculus [27]) was 201 mg/dL. For the same compound, the half-life [28] was 2.87 h.
